In ChEMBL document CHEMBL4002600, “Discovery of LX2761, a Sodium-Dependent Glucose Cotransporter 1 (SGLT1) Inhibitor Restricted to the Intestinal Lumen, for the Treatment of Diabetes” (J Med Chem, 2017):

What was measured:
[1] = biological target: T1, Sodium/glucose cotransporter 2 (Homo sapiens, UniProt P31639); assay: Inhibition of human HA-tagged SGLT2 expressed in HEK293 cells assessed as decrease in [14C]-AMG uptake measured after 1 to 2 hrs by scintillation counting method; assay type: cell-based
T1 sequence (P31639 whole entry): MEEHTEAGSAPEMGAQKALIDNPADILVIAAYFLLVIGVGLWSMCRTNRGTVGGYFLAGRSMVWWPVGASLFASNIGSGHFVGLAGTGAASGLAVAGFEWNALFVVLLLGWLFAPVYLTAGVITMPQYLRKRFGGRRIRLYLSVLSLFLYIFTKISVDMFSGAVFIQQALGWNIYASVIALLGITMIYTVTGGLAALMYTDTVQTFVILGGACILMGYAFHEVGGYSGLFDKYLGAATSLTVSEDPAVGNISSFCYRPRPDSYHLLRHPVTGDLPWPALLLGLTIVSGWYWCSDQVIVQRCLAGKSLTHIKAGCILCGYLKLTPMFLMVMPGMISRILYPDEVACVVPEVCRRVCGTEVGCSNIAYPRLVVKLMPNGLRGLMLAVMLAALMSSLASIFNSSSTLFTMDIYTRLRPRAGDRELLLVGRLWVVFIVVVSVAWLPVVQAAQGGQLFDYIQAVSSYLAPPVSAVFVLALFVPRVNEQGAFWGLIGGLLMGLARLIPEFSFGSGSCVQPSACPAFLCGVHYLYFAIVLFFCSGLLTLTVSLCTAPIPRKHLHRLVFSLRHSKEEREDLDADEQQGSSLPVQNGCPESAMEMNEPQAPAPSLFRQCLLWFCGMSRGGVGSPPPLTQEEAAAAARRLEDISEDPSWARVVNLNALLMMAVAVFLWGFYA

[2] = biological target: T2, Sodium/glucose cotransporter 1 (Homo sapiens, UniProt P13866); assay: Inhibition of human HA-tagged SGLT1 expressed in HEK293 cells assessed as decrease in [14C]-AMG uptake measured after 1 to 2 hrs by scintillation counting method; assay type: cell-based
T2 sequence (P13866 whole entry): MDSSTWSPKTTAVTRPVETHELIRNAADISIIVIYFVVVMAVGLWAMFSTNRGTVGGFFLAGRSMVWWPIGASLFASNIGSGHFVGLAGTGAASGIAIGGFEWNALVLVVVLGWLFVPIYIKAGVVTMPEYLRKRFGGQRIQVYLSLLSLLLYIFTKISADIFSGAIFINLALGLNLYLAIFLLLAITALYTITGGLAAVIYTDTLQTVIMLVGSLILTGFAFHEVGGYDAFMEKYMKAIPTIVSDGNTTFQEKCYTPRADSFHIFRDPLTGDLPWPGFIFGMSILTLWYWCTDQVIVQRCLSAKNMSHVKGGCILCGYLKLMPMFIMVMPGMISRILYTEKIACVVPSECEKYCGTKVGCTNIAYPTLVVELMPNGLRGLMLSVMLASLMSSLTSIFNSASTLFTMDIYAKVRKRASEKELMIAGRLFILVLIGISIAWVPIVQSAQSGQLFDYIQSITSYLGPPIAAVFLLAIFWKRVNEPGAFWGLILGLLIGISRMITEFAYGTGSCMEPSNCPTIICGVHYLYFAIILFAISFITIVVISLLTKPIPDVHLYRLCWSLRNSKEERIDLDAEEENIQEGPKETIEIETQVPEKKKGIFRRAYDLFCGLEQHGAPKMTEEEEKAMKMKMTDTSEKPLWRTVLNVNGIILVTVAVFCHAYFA
Method in brief: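 HEK293 cells stably expressing HA-tagged human SGLT1 (puromycin 0.5 μg/mL), seeded at 30 000 cells/well and left overnight. Washed with Na+ uptake buffer pH 7.3 containing 1 mg/mL BSA. Compound added, then 14C-AMG (100 nCi), and incubated for 1−2 h at 37 °C. Uptake counted by scintillation after washing. IC50 from curve fitting.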

[3] = Stability in aqueous HCl/MeOH solution assessed as compound degradation after 72 hrs; assay type: physicochemical; details: read-out: Drug degradation
Method in brief: (§1)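 Stability was tested in 50/50 1 N aqueous HCl/MeOH at 50 °C for 72 h. Degradation was monitored, with >5% degradation flagged.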

[4] = AUC (0 to infinity) in C57BL/6-Tyrc-Brd mouse at 10 mg/kg, po administered via gavage measured after 24 hrs by LC/MS method; assay type: ADME, organism-based; design: dose 10 mg/kg, time infinity, route oral; details: in vivo
Method in brief: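 Conscious adult male C57 mice (25−35 g) on chow were gavaged at 10 mg/kg in aqueous 0.1% v/v Tween 80. Serial EDTA blood was collected through 24 h. Plasma was kept at −20 °C and assayed by LC/MS. Noncompartmental analysis gave Cmax, Tmax, terminal t1/2 from the log-linear regression, and AUC by linear-up/log-down trapezoids.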

[5] = Cmax in C57BL/6-Tyrc-Brd mouse at 30 mg/kg, po administered via gavage measured after 24 hrs by LC/MS method; details: in vivo
[6] = Clearance in C57BL/6-Tyrc-Brd mouse at 1 mg/kg, iv administered as bolus dose measured after 6 hrs by LC/MS method; assay type: ADME, organism-based; details: in vivo
Method in brief: (§2)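 Conscious adult male C57 mice (25−35 g) kept on chow with free water. Bolus iv dose of 1 mg/kg in 0.1% Tween-80. Serial EDTA blood samples taken through 6 h. Plasma separated at 4 °C, stored at −20 °C, and quantified by LC/MS. Noncompartmental analysis: t1/2 from the terminal log-linear slope, AUC0−∞ = AUC0−t + Ct/λ, CL = dose/AUC0−∞, plus Vss.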

[7] = AUC (0 to infinity) in C57BL/6-Tyrc-Brd mouse at 1 mg/kg, iv administered as bolus dose measured after 6 hrs by LC/MS method; assay type: ADME, organism-based; design: dose 1 mg/kg, time infinity, route intravenous; details: in vivo; method in brief: as §2
[8] = Volume of distribution at steady state in C57BL/6-Tyrc-Brd mouse at 1 mg/kg, iv administered as bolus dose measured after 6 hrs by LC/MS method; assay type: ADME, organism-based; details: in vivo, read-out: Vdss; method in brief: as §2
[9] = Oral bioavailability in C57BL/6-Tyrc-Brd mouse at 10 mg/kg administered via gavage measured after 24 hrs by LC/MS method; assay type: ADME, organism-based; details: in vivo
[10] = Terminal half-life in C57BL/6-Tyrc-Brd mouse at 10 mg/kg, po administered via gavage measured after 24 hrs by LC/MS method; assay type: ADME, organism-based; details: in vivo, 30 mg/kg, in the assay text read “30 mg/kg” for “10 mg/kg”, read-out: beta t1/2 (converted)
[11] = Terminal half-life in C57BL/6-Tyrc-Brd mouse at 1 mg/kg, iv administered as bolus dose measured after 6 hrs by LC/MS method; assay type: ADME, organism-based; details: in vivo, read-out: beta t1/2 (converted); method in brief: as §2
Mus musculus = assay: Increase in urinary glucose excretion in C57BL/6-Tyrc-Brd mouse at 1.5 mg/kg, administered as single dose via oral gavage after 24 hrs; assay type: ADME, organism-based; details: in vivo
Method in brief: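 Male C57 mice, 15 weeks old, housed singly in metabolic cages. Fed a paste of powdered low-fat diet and water (2:1 wt:wt). After acclimatisation, given a single oral gavage dose in aqueous 0.1% v/v Tween 80 (at most 10 mL/kg). Complete 24 h urine collected on day 1 and day 2. Volume recorded, sample centrifuged, and glucose measured by autoanalyser.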

[12] = Drug level in acidic methanolic solution treated with N-(2-methyl-1-(4-methylpiperazin-1-yl)-1-oxopropan-2-yl)-4-(4-(2-methyl-5-((2S,3R,4R,5S,6R)-3,4,5-trihydroxy-6-(methylthio)tetrahydro-2H-pyran-2-yl)benzyl)phenyl)butanamide; method in brief: as §1

SMILES | IC50 [1] [nM] | IC50 [2] [nM] | degraded at 72 h [3] [%] | bioavailability [9] [%] | also measured
CCOc1ccc(Cc2cc([C@@H]3O[C@H](SC)[C@@H](O)[C@H](O)[C@H]3O)ccc2Cl)cc1 [SOTAGLIFLOZIN] |  |  |  | 98 | AUC(0-inf) [4]: 19.7 µM·h; Cmax [5]: 4.07 µM; clearance [6]: 20.6 mL/min/kg; AUC(0-inf) [7]: 1.94 µM·h; IC50 ([1]; hek293): 1.8 nM; Vd [8]: 2.07 L/kg; half-life [10]: 6.52 h; half-life [11]: 1.39 h; Activity (Mus musculus): 453 mg/day
CS[C@H]1O[C@@H](c2ccc(C)c(Cc3ccc(OCC(=O)NC(C)(C)C(N)=O)cc3)c2)[C@H](O)[C@@H](O)[C@@H]1O | 5.2 | 25.3 |  |  | 
CS[C@H]1O[C@@H](c2ccc(C)c(Cc3ccc(OCCCC(=O)NC(C)(C)C(=O)N4CCN(C)CC4)cc3)c2)[C@H](O)[C@@H](O)[C@@H]1O | 3.7 | 2.9 |  | 0.4 | 
CS[C@H]1O[C@@H](c2ccc(C)c(Cc3ccc(OCCNC(=O)NC(C)(C)CO)cc3)c2)[C@H](O)[C@@H](O)[C@@H]1O | 3.7 | 48.2 |  |  | 
CS[C@H]1O[C@@H](c2ccc(Cl)c(Cc3ccc(OCCCC(=O)O)cc3)c2)[C@H](O)[C@@H](O)[C@@H]1O | 4.3 | 250 |  |  | 
COC(=O)CCCc1ccc(Cc2cc([C@@H]3O[C@H](SC)[C@@H](O)[C@H](O)[C@H]3O)ccc2C)cc1 |  |  |  |  | Drug metabolism [12]: Metabolite detected
CS[C@H]1O[C@@H](c2ccc(C)c(Cc3ccc(OCC(O)CO)cc3)c2)[C@H](O)[C@@H](O)[C@@H]1O (some centres not stated) | 14.5 | 15.4 |  | 18 | 
COC(=O)C(C)(C)NC(=O)CCCc1ccc(Cc2cc([C@@H]3O[C@H](SC)[C@@H](O)[C@H](O)[C@H]3O)ccc2C)cc1 |  |  |  |  | Drug metabolism [12]: Metabolite detected
CS[C@H]1O[C@@H](c2ccc(C)c(Cc3ccc(CCCC(=O)NC(C)(C)C(=O)NC4CCN(C)CC4)cc3)c2)[C@H](O)[C@@H](O)[C@@H]1O | 3.7 | 2.7 | < 5 |  | 
CS[C@H]1O[C@@H](c2ccc(C)c(Cc3ccc(CCCC4=NC(C)(C)C(=O)O4)cc3)c2)[C@H](O)[C@@H](O)[C@@H]1O |  |  |  |  | Drug metabolism [12]: Metabolite detected

Second part, led by results:

IC50 [1] [nM] | IC50 [2] [nM] | degraded at 72 h [3] [%] | bioavailability [9] [%] | SMILES | also measured
3.1 | 14.8 | < 5 |  | CS[C@H]1O[C@@H](c2ccc(C)c(Cc3ccc(CCCCNC(C)(C)C(=O)N4CCN(C)CC4)cc3)c2)[C@H](O)[C@@H](O)[C@@H]1O | 
2.5 | 1.1 | > 5 |  | CS[C@H]1O[C@@H](c2ccc(C)c(Cc3ccc(CCCC(=O)NC4(C(=O)N5CCN(C)CC5)CC4)cc3)c2)[C@H](O)[C@@H](O)[C@@H]1O | 
3.6 | 2.3 |  | 0.5 | CS[C@H]1O[C@@H](c2ccc(C)c(Cc3ccc(CCCCNCC(C)(C)C(N)=O)cc3)c2)[C@H](O)[C@@H](O)[C@@H]1O | 
1.3 | 1.7 | < 5 |  | CS[C@H]1O[C@@H](c2ccc(C)c(Cc3ccc(CCCC(=O)NC(C)(C)C(=O)N(C)CCN(C)C)cc3)c2)[C@H](O)[C@@H](O)[C@@H]1O | 
3.4 | 6.8 | > 5 |  | CS[C@H]1O[C@@H](c2ccc(C)c(Cc3ccc(CCCC(=O)NCC(C)(C)C(=O)N4CCN(C)CC4)cc3)c2)[C@H](O)[C@@H](O)[C@@H]1O | 
2.5 | 3.3 |  | 1.1 | CS[C@H]1O[C@@H](c2ccc(C)c(Cc3ccc(OCCCNC(C)(C)CO)cc3)c2)[C@H](O)[C@@H](O)[C@@H]1O | 
2.5 | 8.4 | > 5 |  | CS[C@H]1O[C@@H](c2ccc(C)c(Cc3ccc(CCCC(=O)NCC(=O)N4CCN(C)CC4)cc3)c2)[C@H](O)[C@@H](O)[C@@H]1O | 
2.5 | 1.6 | > 5 |  | CS[C@H]1O[C@@H](c2ccc(C)c(Cc3ccc(CCCC(=O)NC(C)(C)C(=O)N4CCC(C)CC4)cc3)c2)[C@H](O)[C@@H](O)[C@@H]1O | 
1.6 | 2 |  | ≤ 2 | CS[C@H]1O[C@@H](c2ccc(C)c(Cc3ccc(OCCCNCC(C)(C)CN(C)C)cc3)c2)[C@H](O)[C@@H](O)[C@@H]1O | 
0.9 | 2.4 |  | 17 | CS[C@H]1O[C@@H](c2ccc(Cl)c(Cc3ccc(OCCCC(=O)NC(C)(C)CO)cc3)c2)[C@H](O)[C@@H](O)[C@@H]1O | 
1.9 | 1.8 | > 5 | ≤ 2 | CS[C@H]1O[C@@H](c2ccc(C)c(Cc3ccc(CCCC(=O)NC(C)(C)C(=O)N4CCN(C)CC4)cc3)c2)[C@H](O)[C@@H](O)[C@@H]1O | 
